Reference: ChEMBL document CHEMBL1140231, “Design, synthesis, and evaluation of tricyclic, conformationally constrained small-molecule mimetics of second mitochondria-derived activator of caspases” (J Med Chem, 2008)
Active and inactive are the calls of the source. No cut-off for these calls is given here.

Tests used:
[1] = tested on: MDA-MB-231; experiment: Induction of degradation of cIAP1 in human MDA-MB-231 cells after 24 hrs by Western blot analysis; format: functional, cell-based
Method in brief: (§1)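 MDA-MB-231 breast cancer cells exposed to a range of concentrations for 24 hours; lysate proteins probed by Western blot with specific antibodies against cIAP-1, caspase-8, and pro- and cleaved PARP.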

[2] = tested on: MDA-MB-231; experiment: Induction of poly(ADP-ribose) polymerase cleavage in human MDA-MB-231 cells within 24 hrs by Western blot analysis; format: functional, cell-based; method in brief: as §1
[3] = tested on: MDA-MB-231; experiment: Induction of cell death in human MDA-MB-231 cells after 48 hrs by trypan blue assay; format: functional, cell-based
Method in brief: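 MDA-MB-231 breast cancer cells exposed to a range of compound concentrations for 48 hours; viability scored by trypan blue exclusion; percent dead cells reported.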

[4] = tested on: MDA-MB-231; experiment: Induction of caspase 8 processing in human MDA-MB-231 cells within 24 hrs by Western blot analysis; format: functional, cell-based; method in brief: as §1
[5] = tested on: MDA-MB-231; experiment: Induction of degradation of cIAP1 in human MDA-MB-231 cells upto 100 nM after 24 hrs by Western blot analysis; format: functional, cell-based; method in brief: as §1
[6] = tested on: MDA-MB-231; experiment: Induction of cell death in human MDA-MB-231 cells at 1 uM after 48 hrs by trypan blue assay; format: functional
Method in brief: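 MDA-MB-231 breast cancer cells exposed to compound for 48 hours. Viability scored by trypan blue exclusion. Read-out is percentage of cells dead.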

[7] = tested on: MDA-MB-231; experiment: Growth inhibition of human MDA-MB-231 cells after 4 days by WST8 assay; conditions: MDA-MB-231, 96 h

`CN[C@@H](C)C(=O)N[C@H]1Cc2ccccc2[C@H]2CC[C@@H](C(=O)N[C@@H]3CCCc4ccccc43)N2C1=O` was tested, and the Activity [1] was “Active”, the Activity [2] was “Dose-dependent effect” and the Activity [3] was “Dose-dependent effect”. The Activity [4] was “Dose-dependent effect”, the Activity [5] was “Active” and the Activity [6] was 75%.
In the case of `CN[C@@H](C)C(=O)N[C@H]1Cc2ccccc2[C@H]2CCC[C@@H](C(=O)NC(c3ccccc3)c3ccccc3)N2C1=O`, the Activity [1] is reported as “Active”, the Activity [3] is reported as “Dose-dependent effect” and the IC50 [7] is reported as 1.37 µM. The Activity [6] was <20%.
`CN[C@@H](C)C(=O)N[C@H]1Cc2ccccc2[C@H]2CC[C@@H](C(=O)NC(c3ccccc3)c3ccccc3)N2C1=O` was tested, and the Activity [1] was “Active” and the Activity [3] was “Dose-dependent effect”.
